System: U2OS
Assay: Multiplex assay against U2OS
Type: toxicity, cell-based
Conditions: human
Procedure, shortened: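 Per cents of healthy-nucleus cells form the tubulin, mitochondrial-mass and membrane-permeability phenotype values. Live cells were stained at seeding with Hoechst33342, BioTracker Green Microtubule Cytoskeleton Dye, MitoTracker Red and Annexin V Alexa Fluor 680. After compound addition they were imaged on a CQ1 microscope at 37°C and 5% CO2, and CellPathfinder machine-learning gating split them into Hoechst high-intensity objects or normal cells, normal cells into healthy, pyknosed or fragmented nuclei, and pyknosed cells into mitotic or apoptotic.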

[1] = 12 h, 1 µM, compound concentration 1 uM, replicate 1
[2] = 12 h, 1 µM, compound concentration 1 uM, replicate 2
[3] = 12 h, 10 µM, compound concentration 10 uM, replicate 1
[4] = 12 h, 10 µM, compound concentration 10 uM, replicate 2
[5] = 24 h, 1 µM, compound concentration 1 uM, replicate 1
[6] = 24 h, 1 µM, compound concentration 1 uM, replicate 2
[7] = 24 h, 10 µM, compound concentration 10 uM, replicate 1
[8] = 24 h, 10 µM, compound concentration 10 uM, replicate 2
[9] = 48 h, 1 µM, compound concentration 1 uM, replicate 1
[10] = 48 h, 1 µM, compound concentration 1 uM, replicate 2
[11] = 48 h, 10 µM, compound concentration 10 uM, replicate 1
[12] = 48 h, 10 µM, compound concentration 10 uM, replicate 2

N[C@](CC1c2ccccc2Oc2ccccc21)(C(=O)O)[C@H]1C[C@@H]1C(=O)O
Population Apoptotic (%) [1]: 80% | Population Fragmented Nuclei (%) [1]: 22% | Population Healthy Nuclei (%) [1]: 67% | Population Hoechst High Intensity Objects (%) [1]: 1% | Population Membrane Permeable-Phenotype (%) [1]: 6% | Population Mitochondria Different-Phenotype (%) [1]: 2% | Population Mitotic Cells (%) [1]: 20% | Population Normal (%) [1]: 98% | Population Pyknosed Nuclei (%) [1]: 9% | Population Tubulin-Different-Phenotype (%) [1]: 4% | Total Cell Count [1]: 218 | Population Apoptotic (%) [2]: 72% | Population Fragmented Nuclei (%) [2]: 10% | Population Healthy Nuclei (%) [2]: 79% | Population Membrane Permeable-Phenotype (%) [2]: 1% | Population Mitochondria Different-Phenotype (%) [2]: 8% | Population Mitotic Cells (%) [2]: 27% | Population Tubulin-Different-Phenotype (%) [2]: 3% | Total Cell Count [2]: 114 | Population Apoptotic (%) [3]: 84% | Population Fragmented Nuclei (%) [3]: 18% | Population Healthy Nuclei (%) [3]: 72% | Population Hoechst High Intensity Objects (%) [3]: 3% | Population Membrane Permeable-Phenotype (%) [3]: 5% | Population Mitochondria Different-Phenotype (%) [3]: 3% | Population Mitotic Cells (%) [3]: 16% | Population Normal (%) [3]: 96% | Population Pyknosed Nuclei (%) [3]: 8% | Population Tubulin-Different-Phenotype (%) [3]: 2% | Total Cell Count [3]: 295 | Population Apoptotic (%) [4]: 83% | Population Fragmented Nuclei (%) [4]: 19% | Population Healthy Nuclei (%) [4]: 76% | Population Hoechst High Intensity Objects (%) [4]: 0% | Population Membrane Permeable-Phenotype (%) [4]: 7% | Population Mitochondria Different-Phenotype (%) [4]: 0% | Population Normal (%) [4]: 100% | Population Pyknosed Nuclei (%) [4]: 4% | Total Cell Count [4]: 141 | Population Apoptotic (%) [5]: 78% | Population Fragmented Nuclei (%) [5]: 20% | Population Healthy Nuclei (%) [5]: 70% | Population Hoechst High Intensity Objects (%) [5]: 1% | Population Membrane Permeable-Phenotype (%) [5]: 1% | Population Mitochondria Different-Phenotype (%) [5]: 1% | Population Mitotic Cells (%) [5]: 21% | Population Normal (%) [5]: 98% | Population Pyknosed Nuclei (%) [5]: 8% | Population Tubulin-Different-Phenotype (%) [5]: 1% | Total Cell Count [5]: 272 | Population Apoptotic (%) [6]: 63% | Population Fragmented Nuclei (%) [6]: 14% | Population Healthy Nuclei (%) [6]: 77% | Population Hoechst High Intensity Objects (%) [6]: 0% | Population Membrane Permeable-Phenotype (%) [6]: 4% | Population Mitochondria Different-Phenotype (%) [6]: 5% | Population Mitotic Cells (%) [6]: 36% | Population Normal (%) [6]: 99% | Population Tubulin-Different-Phenotype (%) [6]: 2% | Total Cell Count [6]: 137 | Population Apoptotic (%) [7]: 80% | Population Fragmented Nuclei (%) [7]: 13% | Population Healthy Nuclei (%) [7]: 79% | Population Hoechst High Intensity Objects (%) [7]: 3% | Population Membrane Permeable-Phenotype (%) [7]: 3% | Population Mitochondria Different-Phenotype (%) [7]: 3% | Population Mitotic Cells (%) [7]: 20% | Population Normal (%) [7]: 96% | Population Pyknosed Nuclei (%) [7]: 7% | Population Tubulin-Different-Phenotype (%) [7]: 1% | Total Cell Count [7]: 365 | Population Apoptotic (%) [8]: 81% | Population Fragmented Nuclei (%) [8]: 15% | Population Healthy Nuclei (%) [8]: 77% | Population Hoechst High Intensity Objects (%) [8]: 0% | Population Membrane Permeable-Phenotype (%) [8]: 8% | Population Mitochondria Different-Phenotype (%) [8]: 1% | Population Mitotic Cells (%) [8]: 18% | Population Normal (%) [8]: 99% | Population Pyknosed Nuclei (%) [8]: 6% | Population Tubulin-Different-Phenotype (%) [8]: 3% | Total Cell Count [8]: 164 | Population Apoptotic (%) [9]: 89% | Population Fragmented Nuclei (%) [9]: 14% | Population Healthy Nuclei (%) [9]: 75% | Population Hoechst High Intensity Objects (%) [9]: 2% | Population Membrane Permeable-Phenotype (%) [9]: 3% | Population Mitochondria Different-Phenotype (%) [9]: 1% | Population Mitotic Cells (%) [9]: 10% | Population Normal (%) [9]: 97% | Population Pyknosed Nuclei (%) [9]: 9% | Population Tubulin-Different-Phenotype (%) [9]: 1% | Total Cell Count [9]: 403 | Population Apoptotic (%) [10]: 85% | Population Fragmented Nuclei (%) [10]: 16% | Population Healthy Nuclei (%) [10]: 72% | Population Hoechst High Intensity Objects (%) [10]: 1% | Population Membrane Permeable-Phenotype (%) [10]: 5% | Population Mitochondria Different-Phenotype (%) [10]: 3% | Population Mitotic Cells (%) [10]: 15% | Population Normal (%) [10]: 98% | Population Pyknosed Nuclei (%) [10]: 10% | Population Tubulin-Different-Phenotype (%) [10]: 4% | Total Cell Count [10]: 190 | Population Apoptotic (%) [11]: 90% | Population Fragmented Nuclei (%) [11]: 15% | Population Healthy Nuclei (%) [11]: 77% | Population Hoechst High Intensity Objects (%) [11]: 1% | Population Membrane Permeable-Phenotype (%) [11]: 4% | Population Mitochondria Different-Phenotype (%) [11]: 3% | Population Mitotic Cells (%) [11]: 10% | Population Normal (%) [11]: 98% | Population Pyknosed Nuclei (%) [11]: 7% | Population Tubulin-Different-Phenotype (%) [11]: 2% | Total Cell Count [11]: 554 | Population Apoptotic (%) [12]: 81% | Population Fragmented Nuclei (%) [12]: 12% | Population Healthy Nuclei (%) [12]: 78% | Population Hoechst High Intensity Objects (%) [12]: 0% | Population Membrane Permeable-Phenotype (%) [12]: 7% | Population Mitochondria Different-Phenotype (%) [12]: 1% | Population Mitotic Cells (%) [12]: 18% | Population Normal (%) [12]: 100% | Population Pyknosed Nuclei (%) [12]: 9% | Population Tubulin-Different-Phenotype (%) [12]: 3% | Total Cell Count [12]: 238
